KCNQ1 inh: human KCNQ1 channel inhibition. P51787. CHO-K1 KCNQ1, FluxOR thallium flux fluorescence; stronger effect = higher value. B-score at 10 µM. actives 1.3% (n = 310,000). AID 2642;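 active = compounds whose thallium flux B-score, printed positive for inhibition, exceeds three library SD while starting fluorescence stays within three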;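 note: channel opened by potassium depolarization with thallium stimulus after 20 min compound exposure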
KCNQ1 act: potentiates or activates the human KCNQ1 potassium channel; CHO-K1 KCNQ1, thallium flux FluxOR fluorescence; stronger effect = higher value; actives 0.35% (n = 310,000); P51787; B-score at 10 µM;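 active = fluorescence ratio B-score, a plate-corrected score, at least three library SD, with initial intensity B-score within 5 SD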
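assay system = CHO-K1 cells stably expressing KCNQ1 | medium = assay buffer, equal DMSO in all wells | timing = 37 °C overnight plating, 90-min dark dye load, 20-min compound pretreatment | measured by = kinetic FluxOR thallium fluorescence, 10-s 1-Hz baseline, 110-s post-stimulus read | measure = fluorescence change relative to baseline, converted to B score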
KCNK3 block: human KCNK3 channel inhibition, primary screen. O14649. CHO-KCNK3 thallium flux, FluxOR fluorescence; stronger effect = lower value. B-score at 10 µM. actives 0.84% (n = 340,000). AID 602410;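 active = B-score under library mean minus 4 SD, starting fluorescence ratio at most library mean plus 5 SD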;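 note: more negative B-score means stronger inhibition of thallium flux through KCNK3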
Target sequence (O14649 whole entry, looked up): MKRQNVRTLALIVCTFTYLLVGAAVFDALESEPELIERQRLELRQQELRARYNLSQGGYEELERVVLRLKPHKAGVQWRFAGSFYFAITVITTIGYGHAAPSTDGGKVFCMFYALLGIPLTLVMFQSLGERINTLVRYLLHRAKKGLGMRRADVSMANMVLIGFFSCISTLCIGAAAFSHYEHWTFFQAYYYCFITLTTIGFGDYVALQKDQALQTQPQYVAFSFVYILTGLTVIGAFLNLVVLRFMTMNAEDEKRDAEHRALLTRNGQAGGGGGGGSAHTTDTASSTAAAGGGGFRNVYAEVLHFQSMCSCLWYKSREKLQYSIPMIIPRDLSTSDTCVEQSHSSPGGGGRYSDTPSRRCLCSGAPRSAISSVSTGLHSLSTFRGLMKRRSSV
KCNK9 block: inhibitors of human KCNK9 two-pore domain potassium channel; B-score at 10 µM; actives 1.2% (n = 310,000); HEK293 KCNK9, FluxOR thallium flux fluorescence; stronger effect = lower value; Q9NPC2;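 active = ratio B-score over 3 SD below the library mean, with starting fluorescence within 5 SD of its mean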;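 note: negative B-score means less thallium flux so channel inhibition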
hERG rescue: compounds protecting human hERG from proarrhythmic drug block. CHO-hERG, FluxOR thallium flux, dofetilide IC70 present. Q12809. AID 1511. actives 0.51% (n = 310,000). activation (rescue from dofetilide block), less the hit threshold, % at 10 µM;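 active = activation above the mean of controls blocked by dofetilide plus 5 SD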;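 note: thallium influx through hERG after potassium depolarization seen as dye fluorescence rise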
KCNK9 inh conf: human KCNK9 inhibitor confirmation; shares compounds with KCNK9 block; HEK293 KCNK9 cells, FluxOR thallium flux fluorescence; inhibition, % at 10 µM; actives 43% (n = 4,900); AID 492992;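 active = thallium signal inhibited by more than 5 SD of the compound-free buffer control wells, on both duplicate plates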;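 note: 0% = assay buffer control wells without compound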
Kir2-1 spec: tests whether KCNK9 modulators also affect mouse Kir2.1; shares compounds with KCNK9 block; Kir2.1 cells, FluxOR thallium flux fluorescence; inhibition, % at 10 µM; actives 4% (n = 4,900); AID 492993;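 active = thallium signal drop more than 5 SD beyond the mean of the no-compound control wells, seen in both duplicate plates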;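 note: signal is fluorescence rise after thallium addition divided by baseline fluorescence; plate controls were assay buffer only for no effect and full block by chlorpromazine control for full effect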
KCNK9 uninduced: non-induced cell nonspecific activity of KCNK9 modulators | shares compounds with KCNK9 block | non-induced KCNK9-HEK293, FluxOR thallium flux | inhibition, % at 10 µM | actives 40% (n = 4,900);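 active = thallium signal drop beyond 5 SD of the untreated control mean, on both duplicate plates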;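 note: plate controls were buffer only IC0 wells for no effect and SID17386958 at its maximal inhibitory level for full effect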
* marks the source's active call; other numbers are inactive results; i = inactive; · = no result shown. An excerpt weighted towards active compounds, which were near 3.1% of everything screened.

SMILES | KCNQ1 inh | KCNQ1 act | KCNK3 block | KCNK9 block | hERG rescue | KCNK9 inh conf | Kir2-1 spec | KCNK9 uninduced
Cc1cccc2sc(NNC(=O)c3ccc(S(=O)(=O)N4CC(C)CC(C)C4)cc3)nc12 (stereo not drawn) | 6* | i | i | i | -4 | i | i | i
Cc1ccc(NC(=O)CN(C)C(=O)CSc2nc3ccccc3c(=O)n2Cc2ccco2)cc1 | i | i | i | i | -9 | · | · | ·
NC(=O)C1CCN(c2nc(-c3ccccc3)nc3ccccc23)CC1 | i | i | i | i | -18 | · | · | ·
COc1ccc(C(=O)/C(=C\N(C)C)n2nc(C)cc2C)cc1 | i | i | i | i | -9 | · | · | ·
Cc1cc(OCc2cc(C(=O)N(C)CCOc3ccccc3)no2)cc(C)c1Cl | i | i | i | i | -6 | i | i | i
Cc1ccc(NC(=O)c2sccc2SCc2cccc(C(F)(F)F)c2)cc1 | 10* | i | i | -14* | -10 | 64%* | 48%* | 50%*
O=c1[nH]c(=O)n(C2OC(CO)C(O)C2O)cc1N1CCOCC1 (stereo not drawn) | · | · | i | · | · | · | · | ·
O=C1CSC(=S)N1/N=C/c1cc(Br)c(O)c(Br)c1 | i | i | i | -9.8* | -33 | 64%* | 57%* | 70%*
Cc1ccc(CNC(=O)c2ccc(CNS(=O)(=O)c3ccc4c(c3)C(C)(C)C(=O)N4C)cc2)o1 | i | i | i | i | -7 | i | i | i
CC(C)(C)n1nnnc1C(c1cccs1)N(Cc1cccnc1)Cc1ccccc1Cl (stereo not drawn) | i | i | i | -19* | -9 | 70%* | i | 54%*
Cc1nn(-c2ccccc2)c2c1C(c1cccs1)C(C#N)=C(N)O2 (stereo not drawn) | i | i | i | i | -8 | · | · | ·
CCN(CC(=O)Nc1ccc(Br)cc1)C(=O)c1nc2nc(C)cc(C)n2n1 | · | · | i | · | · | · | · | ·
CCOC(=O)c1sc(NC(=O)c2ccncc2)c(C#N)c1C | i | i | i | i | -10 | · | · | ·
N#CC1(Cc2ccc([N+](=O)[O-])cc2)c2ccccc2C=CN1C(=O)c1ccccc1 (stereo not drawn) | i | i | i | -12* | -4 | 32%* | i | 34%*
O=C(NC(=S)Nc1ccc(N2CCOCC2)c(Cl)c1)c1cccs1 | i | i | i | i | 1 | · | · | ·
O=C(c1ccco1)N(CCC(c1ccccc1)c1ccco1)Cc1ccco1 (stereo not drawn) | i | i | i | -8.2* | -19 | 40%* | i | 36%*
COc1ccc2[nH]c(=O)c(CN(CCc3ccccc3)C(C)=O)cc2c1 | i | i | i | i | -8 | · | · | ·
CC(C)Oc1cccc(C(=O)C2CCCN(C(=O)c3noc4c3CCCC4)C2)c1 (stereo not drawn) | i | i | i | i | -6 | i | i | i
COc1ccccc1/C=C/C1(C(=O)NC2CCCC2)CC(=O)N1c1ccc(C)cc1 (stereo not drawn) | i | i | i | -9.8* | -21 | i | i | 40%*
O=C(CC(Nc1ccccc1Cl)C(=O)OCC(=O)c1cccs1)c1ccccc1 (stereo not drawn) | i | i | i | -9.4* | -10 | 42%* | i | 28%*
CCOc1ccccc1NC(=O)C(OC(=O)c1ccccc1NS(=O)(=O)c1cccs1)c1ccccc1 (stereo not drawn) | i | i | i | i | -4 | · | · | ·
CCOC(=O)/C(=C\c1ccccc1)C(=O)c1cc(C(C)=O)c(Nc2ccccc2)s1 | i | i | i | i | -14 | · | · | ·
Cc1ccc(CN2CCc3c(OCc4ccc(F)cc4)cccc3C2=O)cc1 | i | i | i | -13* | -11 | 71%* | i | 42%*
CCn1c(SCC(=O)NC2CCCC2)nnc1-c1ccccn1 | i | i | i | i | -7 | · | · | ·
CCC(=O)c1ccc(OCC(=O)Nc2cccc(S(=O)(=O)N3CCCCCC3)c2)cc1 | · | · | i | · | · | · | · | ·

Screening results from PubChem.
